The target in assay [1] is Sodium/potassium-transporting ATPase. The assay can be described thus: 50% displacement of the specific [3H]ouabain binding from the dog kidney Na+/K+ ATPase. It is filed as protein-complex assay, Canis lupus familiaris. A digest of the protocol: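 [3H]ouabain binding was measured on isolated, purified dog kidney Na+,K+-ATPase (α1 isoform), with compounds used within 1–4 h of dissolution.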

Assay [2] has the same target. As to the kind of experiment: 35% displacement of the specific [3H]-ouabain binding from the dog kidney Na+/K+ ATPase. It is filed as protein-complex assay, Canis lupus familiaris.
Assay [3] has the same target. The assay can be described thus: 30% displacement of the specific [3H]ouabain binding from the dog kidney Na+/K+ ATPase. It is filed as protein-complex assay, Canis lupus familiaris.
Assay [4] is filed under the species Cavia porcellus. The assay can be described thus: Maximal increase in force of contraction in electrically driven guinea pig left atrium. It is filed as functional, Cardiac atrium. A digest of the protocol: (§1)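 Electrically paced guinea pig left atria (platinum electrodes, 1 Hz, 1 ms pulses at twice threshold voltage) were equilibrated for 60 min. Cumulative compound concentrations were then added, each left in contact until maximal response or arrhythmias appeared. Force of contraction was recorded.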

For assay [5], the species on record is Cavia porcellus. The assay can be described thus: Concentration of compound producing 50% of the maximal increase in force of contraction in electrically driven guinea pig left atrium. It is filed as functional. Conditions: Cardiac atrium. A digest of the protocol: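 Whole guinea pig left atria were paced through platinum electrodes with 1 Hz square-wave pulses (1 ms, twice threshold voltage) and equilibrated for 60 min. Compounds were then added cumulatively, each concentration held until maximal response or arrhythmia. The concentration giving half-maximal increase in contractile force was calculated from concentration–response curves.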

For assay [6], the species on record is Cavia porcellus. The assay can be described thus: Concentration of compound to obtain maximum inotropic activity on electrically driven guinea pig left atrium. It is filed as functional, Cardiac atrium. In a few lines: as §1
For assay [7], the target named is Sodium/potassium-transporting ATPase. The assay can be described thus: 20% displacement of the specific [3H]ouabain binding from the dog kidney Na+/K+ ATPase. It is filed as protein-complex assay, Canis lupus familiaris.
Assay [8] has the same target. The assay can be described thus: 45% displacement of the specific [3H]ouabain binding from the dog kidney Na+/K+ ATPase. It is filed as protein-complex assay, Canis lupus familiaris.

The structures appear in SMILES notation.

As a reminder, the IC50 is the concentration at which inhibition is half-maximal. Low readings indicate greater potency, high ones weaker potency. Turning to `CN(C)CCCO/N=C/[C@H]1CC[C@]2(O)C[C@@H](C3CCCCC3)CC[C@]12C`, the concentration for half-maximal inhibition (IC50) in assay [1] came to 3.2 µM.
In assay [1], `CN(C)CCO/N=C/[C@H]1CC[C@]2(O)C/C(=C\c3ccccc3)CC[C@]12C` had an IC50 of 8 µM.
Still for that read-out and setting: the result for `CN(C)CCO/N=C/[C@H]1CC[C@]2(O)C/C(=C/c3ccccc3)CC[C@]12C` reads 50 µM.
As for `CC(/C=N/N=C(N)N)=C\[C@H]1CC[C@]2(O)C[C@@H](C3CCCCC3)CC[C@]12C`, the concentration for half-maximal inhibition (IC50) in assay [2] is greater than 100 µM.
As for `C[C@]12CC[C@H](C3CCCCC3)C[C@@]1(O)CC[C@@H]2C1=CC(=O)OC1`, the IC50 in assay [3] is greater than 10 µM.
For the molecule `C[C@]12CC[C@H](C3CCCCC3)C[C@@]1(O)CC[C@@H]2/C=N/OCCCN`, the IC50 in assay [1] turned out to be 0.8 µM.
For orientation: EC50 means the midpoint of the concentration-response curve. The low end stands for a more potent agent, the high end for a less potent agent. Take `CN(C)CCO/N=C/[C@H]1CC[C@]2(O)C[C@@H](C3CCCCC3)CC[C@]12C`: the “Increase (Emax)” value in assay [4] is given as 70%. Moreover, in assay [5], the EC50 is 12 µM. The molecule also showed an IC50 in assay [1] of 1.6 µM. In addition, the “Concentration giving maximal inotropic effect” value in assay [6] was found to be 100 µM.
In assay [1], `C[C@]12CC[C@H](C3CCCCC3)C[C@@]1(O)CC[C@@H]2C/C=N\OCCN` had a half-maximal inhibitory concentration (IC50) of 1.6 µM.
In the case of `CN(C)CCO/N=C/[C@H]1CC[C@]2(O)CC([C@H]3CC[C@@H](O)CC3)CC[C@]12C` (some centres not stated), the IC50 in assay [1] was found to be 1.6 µM.
The same measure, in the same setting: in the case of `CN(C)CCO/N=C/CC[C@H]1CC[C@]2(O)C[C@@H](C3CCCCC3)CC[C@]12C` it was 5 µM; in that of `CN(C)CCO/N=C/[C@H]1CC[C@]2(O)C[C@@H](CC3CCCCC3)CC[C@]12C`, 4 µM; in that of `CC(/C=N/OCCN)=C\[C@H]1CC[C@]2(O)C[C@@H](C3CCCCC3)CC[C@]12C`, 1.3 µM.
Same read-out and setting: in the case of `CN(C)CCO/N=C/[C@H]1CC[C@]2(O)C[C@@H](c3ccccc3)CC[C@]12C` it was 3.2 µM; in that of `C[C@]12CC[C@H](C3CCCCC3)C[C@@]1(O)CC[C@@H]2/C=N/OCCCCN`, 13 µM.
For `CN(C)CCO/N=C/[C@H]1CC[C@]2(O)[C@@H]3CC[C@@H]4C[C@@H](O)CC[C@]4(C)[C@H]3CC[C@]12C`, the “Increase (Emax)” value in assay [4] came out at 39%. In addition, the 50% inhibitory concentration (IC50) in assay [1] turned out to be 0.04 µM.
Regarding `C[C@]12CC[C@H](c3ccccc3)C[C@@]1(O)CC[C@@H]2CNOCCN`, the IC50 in assay [1] is 20 µM.
In the case of `CN(C)CCO/N=C/[C@H]1CC[C@]2(O)C[C@H](c3ccccc3)CC[C@]12C`, the IC50 in assay [3] was greater than 100 µM.
In the case of `C[C@H]1O[C@@H](O[C@H]2[C@@H](O)C[C@H](O[C@H]3[C@@H](O)C[C@H](O[C@H]4CC[C@@]5(C)[C@H](CC[C@@H]6[C@@H]5C[C@@H](O)[C@]5(C)[C@@H](C7=CC(=O)OC7)CC[C@]65O)C4)O[C@@H]3C)O[C@@H]2C)C[C@H](O)[C@@H]1O` [DIGOXIN], the “Increase (Emax)” value in assay [4] stood at 184%. In addition, in assay [6], the “Concentration giving maximal inotropic effect” value worked out at 1 µM.
`CN(C)CCO/N=C/[C@H]1CC[C@]2(O)C[C@@H](c3cccc(O)c3)CC[C@]12C` returned an IC50 in assay [1] of 10 µM.
Still for that read-out and setting: the result for `CN(C)CCO/N=C/[C@H]1CC[C@]2(O)C[C@@H](c3ccc(OCCN(C)C)cc3)CC[C@]12C` reads 1 µM.
The same measure, in the same setting: the result for `CN(C)CCO/N=C/[C@H]1CC[C@]2(O)C[C@@H](Cc3ccccc3)CC[C@]12C` reads 3.2 µM; that for `Cc1ccc([C@H]2CC[C@]3(C)[C@@H](/C=N/OCCN)CC[C@]3(O)C2)cc1`, 6.3 µM.
The molecule `C[C@]12CC[C@H](C3CCCCC3)C[C@@]1(O)CC[C@@H]2/C=N/OCCN` displayed an IC50 in assay [1] of 1 µM.
Still for that read-out and setting: in the case of `CN(C)CCO/N=C/[C@H]1CC[C@]2(O)C[C@@H](c3ccncc3)CC[C@]12C` it was 2.5 µM; in that of `CN(C)CCONC[C@H]1CC[C@]2(O)C[C@@H](c3ccccc3)CC[C@]12C`, 10 µM.
Same read-out and setting: in the case of `CN(C)CCO/N=C/[C@H]1CC[C@]2(O)CC([C@H]3CC[C@H](O)CC3)CC[C@]12C` (some centres not stated) it was 1 µM.
Regarding `C[C@]12CC[C@H](C3CCCCC3)C[C@@]1(O)CC[C@@H]2/C=C/C=N/OCCN`, in assay [4], the “Increase (Emax)” value is on record as 90%. In assay [5], this molecule registered an EC50 of 15 µM. Moreover, in assay [1], the IC50 was found to be 1 µM. Moreover, the “Concentration giving maximal inotropic effect” value in assay [6] amounted to 100 µM.
In turn, `CC(/C=N/OCCN(C)C)=C\[C@H]1CC[C@]2(O)C[C@@H](C3CCCCC3)CC[C@]12C` registered an IC50 in assay [1] of 2 µM.
`Cc1cccc([C@H]2CC[C@]3(C)[C@@H](/C=N/OCCN)CC[C@]3(O)C2)c1`: in assay [1], the IC50 turned out to be 3.2 µM.
As to `CN(C)CCO/N=C/[C@H]1CC[C@]2(O)C[C@H](CC3CCCCC3)CC[C@]12C`, in assay [1], the 50% inhibitory concentration (IC50) amounted to 100 µM.
Still for that read-out and setting: in the case of `Cc1ccc([C@H]2CC[C@]3(C)[C@@H](/C=N/OCCN(C)C)CC[C@]3(O)C2)cc1` it was 10 µM; in that of `CN(C)CCO/N=C/[C@H]1CC[C@]2(O)C[C@@H](c3cccc(CO)c3)CC[C@]12C`, 5 µM; in that of `CN(C)CCO/N=C/[C@H]1CC[C@]2(O)C[C@@H](c3ccc(O)cc3)CC[C@]12C`, 2.5 µM.
On the same count and under the same terms, the result for `C[C@]12CC[C@H](c3cccc(CO)c3)C[C@@]1(O)CC[C@@H]2/C=N/OCCN` reads 2.5 µM.
For `C[C@]12CC[C@H](C3CCCCC3)C[C@@]1(O)CC[C@@H]2/C=N/N=C(N)N`, in assay [1], the IC50 was 63 µM.
In the case of `CN(C)CCO/N=C/C=C/[C@H]1CC[C@]2(O)C[C@@H](C3CCCCC3)CC[C@]12C`, the “Increase (Emax)” value in assay [4] was 50%. The EC50 in assay [5] came to 20 µM. Also, the IC50 in assay [1] was 1 µM. In addition, in assay [6], the “Concentration giving maximal inotropic effect” value is 100 µM.
For the molecule `C[C@]12CCCC[C@@]1(O)CC[C@@H]2/C=N/OCCCN`, the half-inhibitory concentration (IC50) in assay [7] was greater than 100 µM.
Consider `C[C@]12CC[C@H](c3ccccc3)C[C@@]1(O)CC[C@@H]2/C=N/N=C(N)N`, for which, in assay [2], the IC50 was greater than 100 µM.
In assay [1], `C[C@]12CC[C@H](c3ccc(CO)cc3)C[C@@]1(O)CC[C@@H]2/C=N/OCCN` had an IC50 of 2.5 µM. That is a single-digit micromolar value.
Still for that read-out and setting: in the case of `C[C@]12CC[C@H](C3CCCCC3)C[C@@]1(O)CC[C@@H]2/C=C/C=N/N=C(N)N` it was 16 µM; in that of `CN(C)CCCCO/N=C/[C@H]1CC[C@]2(O)C[C@@H](C3CCCCC3)CC[C@]12C`, 10 µM; in that of `C[C@]12CC[C@H](C3CCCCC3)C[C@@]1(O)CC[C@@H]2CC/C=N/OCCN`, 3.2 µM.
Regarding `Cc1cccc([C@H]2CC[C@]3(C)[C@@H](/C=N/OCCN(C)C)CC[C@]3(O)C2)c1`, the IC50 in assay [1] was determined as 5 µM.
Consider `C[C@]12CC[C@H](O)C[C@H]1CC[C@@H]1[C@@H]2CC[C@]2(C)[C@@H](C3=CC(=O)OC3)CC[C@]12O` [DIGITOXIGENIN], for which the “Increase (Emax)” value in assay [4] stood at 200%. Further, the “Concentration giving maximal inotropic effect” value in assay [6] stood at 3 µM.
As for `CN(C)CCO/N=C/C=C/[C@H]1CC[C@]2(O)[C@@H]3CC[C@@H]4C[C@@H](O)CC[C@]4(C)[C@H]3CC[C@]12C`, the “Increase (Emax)” value in assay [4] came out at 191%. The molecule further displayed a 50% inhibitory concentration (IC50) in assay [1] of 0.025 µM. Besides, in assay [6], the “Concentration giving maximal inotropic effect” value was 0.3 µM.
In assay [1], `CN(C)CCO/N=C\C[C@H]1CC[C@]2(O)C[C@@H](C3CCCCC3)CC[C@]12C` displayed a 50% inhibitory concentration (IC50) of 1.6 µM.
`C[C@]12CC[C@H](c3ccccc3)C[C@@]1(O)CC[C@@H]2/C=N/OCCN`: in assay [1], the IC50 amounted to 4 µM.
As to `C[C@]12CC[C@H](O)C[C@H]1CC[C@@H]1[C@@H]2CC[C@]2(C)[C@@H](/C=C/C=N/OCCN)CC[C@]12O`, the “Increase (Emax)” value in assay [4] amounted to 155%. The same molecule came in with an IC50 in assay [1] of 0.016 µM. In addition, in assay [6], the “Concentration giving maximal inotropic effect” value was found to be 0.3 µM.
As to `CN(C)CCO/N=C/[C@H]1CC[C@]2(O)C[C@@H](c3ccc(CO)cc3)CC[C@]12C`, the 50% inhibitory concentration (IC50) in assay [1] was 8 µM.
On to `CN(C)CCO/N=C/[C@H]1CC[C@]2(O)C[C@H](Cc3ccccc3)CC[C@]12C`, for which, in assay [8], the IC50 is greater than 100 µM.
In assay [1], `CN(C)CCO/N=C/[C@H]1CC[C@]2(O)C[C@@H](c3cccnc3)CC[C@]12C` came in with an IC50 of 13 µM.

Values taken from ChEMBL document CHEMBL1135396, “Synthesis and inotropic activity of 1-(O-aminoalkyloximes) of perhydroindene derivatives as simplified digitalis-like compounds acting on the Na(+),K(+)-ATPase” (J Med Chem, 2002).
